Two compounds from ChEMBL document CHEMBL1146529, “Isolations of N-methyl-D-aspartic acid-type glutamate receptor ligands from Micronesian sponges” (J Nat Prod, 2003) can be followed below.

The source made the active and inactive calls. No cut-off for these calls is given here.

One experiment concerns the target Glutamate NMDA receptor. Kind of experiment: Displacement of [3H]CGP39653 from NMDA receptor in Sprague-Dawley rat brain membrane. In kind it is cell membranes. The method, boiled down: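 Synaptic membranes were prepared from Sprague-Dawley rats (200-220 g). The assay used 2 nM [3H]CGP39653 to label the NMDA site, incubated at 4 °C for 1 h in 5 mM Tris-HCl (pH 7.7). Inhibition of labelled-ligand binding gave the IC50.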

Experiment [1] has as its system AMPA-type glutamate receptor (Rattus norvegicus). Kind of experiment: Displacement of [3H]AMPA from AMPA receptor in Sprague-Dawley rat brain membrane. (In a radioligand displacement assay an active substance lowers the binding of a labelled ligand.)
The subject of experiment [2] is Kainate-type glutamate receptor (Rattus norvegicus). Kind of experiment: Displacement of [3H]kanic acid from kainate receptor in Sprague-Dawley rat brain membrane.
For experiment [3], the system named is Mus musculus. Kind of experiment: Agonist activity at NMDA receptor assessed as induction of convulsive behavior in intracerebroventricular dosed ddY mouse. The class given is functional. The method in brief:
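Male ddY mice (15-20 g, 4-6 weeks old) received intracerebroventricular injections. More than three animals were used per dose. ED50 (pmol/mouse) was derived from dose-response curves.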

Experiment [4] deals with Mus musculus. Description: Agonist activity at NMDA receptor assessed as induction of violent convulsive behavior in intracerebroventricular dosed ddY mouse at 145 pmol. In kind it is functional, organism-based.
In experiment [5] the test system is Mus musculus. Kind of experiment: Induction of convulsive behavior in icv dosed ddY mouse assessed as hyperactivie and stereotypical behaviors at 33 pmol. In kind it is functional, organism-based.

For orientation: IC50 means the concentration that gives 50% inhibition. Read a high IC50 as lower potency.

For the compound `O=C(O)[C@@H]1C[C@@H](OS(=O)(=O)O)CCN1`, the IC50 on Glutamate NMDA receptor worked out at 0.214 µM. For the same compound, the result in experiment [1] was inactive. Moreover, the result in experiment [2] was inactive. Also, in the experiment on Mus musculus [3], the Activity result is “Dose-dependent effect” and the ED50 was determined as 20 pmol.

As for `O=C(O)[C@@H]1C[C@@H](OS(=O)(=O)O)[C@H](O)CN1` [CRIBRONIC ACID], the IC50 on Glutamate NMDA receptor is 0.083 µM. In addition, the outcome in the experiment with Mus musculus [4] and in the experiment with Mus musculus [5] was Active. Moreover, the result in experiment [1] and in experiment [2] was inactive. The Activity result with Mus musculus [3] was “Dose-dependent effect”. Also, the ED50 in the experiment with Mus musculus [3] is 29 pmol.
